Screens as filed in PubChem.
An excerpt weighted towards active compounds, which were near 3% of everything screened.
PvdQ acylase = P. aeruginosa PvdQ acylase inhibition; AID 488965; inhibition, % at 10 µM; purified PvdQ acylase, fluorescence plate reader; 340,000 tested, 0.063% active; in the data active = inhibition above about 30%, passing the limit was not always enough;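 note: 0% = vehicle neutral wells and 100% = reference inhibitor wells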
T cruzi repl = blocks replication of Trypanosoma cruzi; T. cruzi beta-gal in NIH3T3, luminescence, 90 h; inhibition, % (no concentration beside the values); 300,000 tested, 1.4% active; AID 1885;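 active = mean inhibition across valid replicates above about 55%, limit read from the data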;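 note: signal also drops with host cell toxicity which is not excluded here; 0% = plate median of DMSO wells and 100% = zero luminescence signal; higher percent means less beta-gal luminescence so fewer parasites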
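Assay system: NIH/3T3 fibroblasts plus reporter T. cruzi. Amount: NIH/3T3 cells, 5,000 per well. Buffer or medium: DMEM, 2% fetal bovine serum. Doses: compound pinned at 50 nL/well, DMSO. Schedule: ≥90 h infection period, 3 h prior cell attachment. Signal: luminescent β-galactosidase signal after 60 min lysis. Read-out: parasite load inhibition, %.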
PfHsp90 set2 = growth inhibition of yeast expressing Plasmodium Hsp90 | 310,000 tested, 0.32% active | AID 504621 | inhibition, % at 9.4 µM | S. cerevisiae expressing PfHsp90, BacTiter-Glo ATP, 48 h; yeast lacking PDR1 and PDR3 efflux regulators;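 active = every replicate shows inhibition above about 80%, whatever the replicate mean, limit read from the data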;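 note: 0% = DMSO neutral controls and 100% = 20 µM radicicol positive controls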
HSF-1 act = increases HSF-1 driven luciferase reporter signal | NIH3T3-HGL HSF-1 luciferase reporter, MG132, 8 h; 100% = twice DMSO control signal | AID 504408 | 300,000 tested, 1.7% active | activation, % at 9 µM;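 active = mean replicate activation of at least 50% with a set share of replicates each reaching 50%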;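 note: 0% = median of the neutral control wells and 100% = twice that signal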
N-glyco inh = N-linked glycosylation inhibition; reporter increase, % at 12.5 µM; D54 ERlucT glycosylation luciferase reporter, 24 h; percent of 100 nM tunicamycin response; 360,000 tested, 0.23% active; AID 588692;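 active = mean luciferase reporter signal, scaled so untreated is 0 and the glycosylation-blocking control 100, at or above a set limit in every replicate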;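 note: luciferase carries N-glycosylation sites so blocking glycosylation raises the light; 0% = median of neutral control wells and 100% = median of 100 nM tunicamycin wells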
CaV13 FRET inh = Disruptors of the CACNA1D IQ motif to Ca2+-dependent inactivation inhibitor domain association, primary screening, Förster resonance energy transfer in intact living … | HEK cells, CFP/YFP FRET ICDI-IQ, plate reader, 10 min; percent FRET-ratio fall versus neutral wells | inhibition, % at 12.3 µM | 340,000 tested, 0.098% active;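 active = mean replicate inhibition of at least 30% and at least 1% of replicates passing that level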;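 note: 0% = median of the neutral control wells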
Starred values were filed as active, the others as inactive; ? = inconclusive; / = no result given; + = active, no number.

SMILES | PvdQ acylase | T cruzi repl | PfHsp90 set2 | HSF-1 act | N-glyco inh | CaV13 FRET inh
CCOC(=O)c1c(NC(=O)c2ccco2)n(C2CCCCC2)c2nc3ccccc3nc12 | 6.1 | ? | 5.8 | 78.3* | 0.0 | 3.6
COc1ccc(/C=N/OCC(=O)NC(c2ccccc2)c2ccccc2)cc1OC | -4.6 | 56.6* | -1.7 | 5.1 | -0.8 | -3.3
C=Cc1ccc(Cn2c(C)c(C(=O)NCc3cccc(C(F)(F)F)c3)sc2=O)cc1 | / | / | / | / | -2.3 | 22.5
CCOC(=O)N/N=C\c1ccccc1OC/C=C/c1ccccc1 | 1.3 | -9.7 | -22.3 | 55.5* | -3.4 | -7.1
O=C(NCc1nnc(SCc2ccccc2)n1-c1ccccc1)C12CC3CC(CC(C3)C1)C2 | -12.3 | 41.1 | -19.1 | 90.5* | -3.8 | -3.2
CCOC(=O)N[C@@H](CC(C)C)C(=O)N1CCC[C@H]1C(=O)NCc1ccccc1 | / | / | / | / | / | -3.3
O=C(NCc1ccc(Cl)c(Cl)c1)c1cc(C2CCCCN2C(=O)c2cccs2)on1 (stereo not given) | / | / | / | / | -3.3 | -4.5
Cc1ccc2nc(N(CCCN(C)C)C(=O)c3ccc(Br)s3)sc2c1 | 8.2 | 61.7* | -10.6 | -15.9 | -1.5 | -4.7
N#Cc1ccc(S(=O)(=O)NC(=O)[C@H]2O[C@@H](n3ccc(=O)[nH]c3=O)[C@H](O)[C@@H]2O)cc1 | / | / | / | / | / | -4.3
CCCCc1ccc(NC(=O)C2CCCO2)cc1 (stereo not given) | -12.7 | 2.9 | -2.4 | 62.6* | -5.0 | /
CC(=O)c1ccc(NC(=S)N2C(C)CCCC2C)cc1 (stereo not given) | / | -18.8 | / | 58.9* | / | /
O=C(Nc1ccccc1)c1ccc(NC(=O)C2CC2)cc1 | -17.9 | 8.7 | -3.0 | 54.0* | -2.1 | /
CCN(CC)c1cc(C)c2cc(NC(=O)c3cccs3)ccc2n1 | -16.5 | 27.6 | / | 37.1 | 1.8 | 7.2
Cc1ccc(-c2nn(-c3cc(N4CCNCC4)ccc3[N+](=O)[O-])c(=O)c3ccccc23)cc1 | -6.2 | 73.3* | 15.1 | 13.6 | -5.0 | -5.2
N#C/C(=C\c1cn(Cc2cccc(F)c2)c2ccccc12)C(=O)NCc1ccco1 | 9.6 | -9.7 | 6.8 | 67.7* | -5.9 | -4.1
Cc1ccc(N(Cc2ccco2)C(=O)c2ccc(N3CCCCC3)c([N+](=O)[O-])c2)cc1 | 14.2 | 56.2* | 10.0 | 12.8 | -4.3 | -1.7
COc1ccc(Cn2c(C)nc3c(c2=O)c2nc4ccccc4nc2n3Cc2ccco2)cc1 | -12.2 | / | -15.3 | / | -10.8 | -14.2
COc1cc(/C=N/O)ccc1OCc1ccc(Cl)cc1 | / | 9.5 | / | 107.9* | / | -4.1
CCC(C)(C)n1nnnc1C(c1cccnc1)N1CCC(Cc2ccccc2)CC1 (stereo not given) | -4.7 | 64.2* | 83.2* | 19.3 | -5.9 | -6.7
N#Cc1ccc2nc(-c3ccc(CN4CCC5(CC4)CNc4ccccc45)cc3)c(-c3ccccc3)nc2c1 | / | / | / | / | / | -11.7
O=C(Nc1nc2ccccc2n1Cc1ccccc1)c1ccc(COc2ccccc2[N+](=O)[O-])o1 | 0.5 | 67.9* | / | 5.2 | 3.0 | -7.6
Cc1sc(NC(=O)c2ccco2)c(C(c2ccccc2)N2CCC(C)CC2)c1C (stereo not given) | -13.1 | 71.9* | -14.7 | 11.4 | -4.4 | 2.9
C[N+](C)(C)CCNC(=O)c1ccccc1 | / | / | / | / | / | -7.0
Cc1ccc(Sc2ncnc3onc(C)c23)cc1 | -11.3 | / | / | / | 3.5 | -2.9
C=CCNC(=S)N/N=C/c1ccc(-c2cc(Cl)ccc2Cl)o1 | 0.6 | 16.7 | -7.5 | -12.2 | -5.8 | -5.6
SMILES | PvdQ acylase | T cruzi repl | PfHsp90 set2 | HSF-1 act | N-glyco inh | CaV13 FRET inh
Cc1ccc(OCCn2cc(/C=C/C(=O)O)c3ccccc32)cc1 | -13.8 | -11.4 | -38.0 | 0.4 | 0.5 | -2.5
O=C(CSc1nnnn1-c1ccccc1)Nc1ccc(N2CCOCC2)c(Cl)c1 | 3.2 | 10.5 | 6.7 | 1.7 | -0.4 | -7.5
Cc1ccc(/C(N)=N/OC(=O)CSc2ccccc2)cc1 | -10.8 | 3.8 | 1.3 | 61.8* | 3.2 | -6.3
O=[N+]([O-])c1ccc2c(c1)CO[C@]21O[C@H](CCO)C[C@H](O)[C@H]1O | / | / | / | / | / | -4.2
O=C(NC1CCCC1)c1cc2ccccc2o1 | -4.4 | -22.0 | -21.1 | -2.5 | -0.8 | -6.5
O=C(C[C@H]1CC[C@@H](NC(=O)C2CC2)[C@@H](CO)O1)NCc1ccccc1Cl | / | / | / | / | / | -6.4
COc1ccc(OC)c(CCNC(=O)CCCC(=O)n2ncc3cc(C)ccc32)c1 | -10.0 | 18.5 | 10.6 | 17.0 | -0.6 | -5.8
Cc1sc(NC(=O)c2ccco2)c(C(c2cccnc2)N2CCN(CCO)CC2)c1C (stereo not given) | 3.9 | 32.5 | -6.0 | -3.4 | -0.3 | -4.6
COc1cc(/C=C(\C#N)C(=O)Nc2cccc(C(=O)O)c2)ccc1OCc1ccc(Cl)cc1 | -8.5 | -11.3 | -11.4 | 112.8* | -9.0 | -2.7
CCc1cccc(-n2c(C)cc(O)cc2=O)c1 | / | / | / | / | / | -2.4
O=C(Cc1ccccc1F)Nc1nc(-c2cccs2)cs1 | -11.3 | 0.3 | -8.3 | 66.2* | -5.4 | -2.6
CC(C)(C)S(=O)(=O)N1C[C@H]2C(=C(CCO)C[C@H]3C(=O)N(c4ccccc4)C(=O)[C@H]32)[C@@H]1CCO | / | / | / | / | / | -7.5
C=CCn1c(C)cc(C(=O)CSc2nnc(NCc3ccccc3)s2)c1C | -5.5 | 6.3 | 110.9* | / | 3.9 | -3.8
Cc1c(Cl)c(C(=O)NNC(=S)Nc2ccccc2)nn1C | -13.1 | -6.3 | 13.4 | 15.8 | 3.4 | /
Cc1ccc2c3c1C1(C(=O)N3C(C)(C)CC2C)C(C#N)=C(N)Oc2cc(O)ccc21 (stereo not given) | -14.2 | -4.9 | -43.6 | -12.1 | -4.3 | -5.4
CC(=O)c1ccc(Nc2nc(N3CCOCC3)nc(N3CCOCC3)n2)cc1 | -17.2 | 15.1 | -14.2 | 7.4 | -1.2 | -1.5
CCN1CCCc2cc(CN(CCN3CCOCC3)C(=S)Nc3ccccc3OC)ccc21 | -12.7 | 57.3* | -22.5 | -4.6 | -2.6 | -2.2
O=C(N/N=C\c1ccc(CNS(=O)(=O)c2ccccc2)o1)C(=O)Nc1ccc(F)cc1 | -9.9 | -5.2 | 9.3 | 24.6 | 1.2 | -14.8
O=C(/C=C/c1ccc([N+](=O)[O-])cc1)c1ccccc(=O)c1O | -1.9 | / | 123.0* | / | 21.2 | -6.3
CCN(C)C1CN(Cc2cn(Cc3ccc(C(F)(F)F)cc3)nn2)S(=O)(=O)C1 (stereo not given) | / | / | / | / | / | -6.5
Cc1ccc(C)c2[nH]c(=O)c(CN(Cc3ccco3)C(=S)NCC3CCCO3)cc12 (stereo not given) | -15.3 | 0.3 | 27.5 | 76.8* | -2.0 | -5.0
Cc1ccccc1CS(=O)(=O)c1nnc([C@H](Cc2ccccc2)NC(=O)OC(C)(C)C)o1 | -3.7 | -25.6 | 109.1* | 35.9 | -19.3 | -6.4
Nc1nc2c(s1)CCc1c-2cnn1-c1ccccc1 | -12.4 | -10.8 | -24.0 | 71.5* | 1.5 | /
CN(C)c1ccc(C=c2c3ccccc3n3c2c2c([n+]3C)CCCC2)cc1 | 13.7 | / | -42.3 | / | 69.9* | -7.3
COc1ccc(C(=O)Nc2cc(C(F)(F)F)ccc2-n2cnc3ccccc32)cc1 | -12.4 | -7.2 | 12.7 | 65.1* | 2.4 | -1.9
Cc1c(N=C2SCC(=O)N2/N=C\c2ccc(Br)cc2)c(=O)n(-c2ccccc2)n1C | -3.9 | 1.0 | -21.9 | 66.7* | 0.0 | -14.4
